CHRM1 antagonist – human M1 muscarinic receptor antagonists, primary screen, CHO-K1 cells, Fluo-8 calcium fluorescence, 1536-well; Muscarinic acetylcholine receptor M1 (Homo sapiens), P11229; CHO-K1 hM1, ACh EC80 antagonist; inhibition, % at 3 µM; 360,000 compounds, 1.3% hits; AID 588852, 2011;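 active means percent inhibition above its own plate's cutoff, namely the mean of that plate's compound wells plus 3 SD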;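 further: peak over basal fluorescence ratio during 140 s after agonist addition; 0% = ACh EC80 plus DMSO and 100% = DMSO alone without agonist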
CHRM1 agonist – human M1 muscarinic receptor agonists, primary screen, Fluo-8 calcium fluorescence, CHO-K1 cells, HTS. 360,000 compounds, 0.33% hits. Muscarinic acetylcholine receptor M1 (Homo sapiens), P11229. CHO-K1 hM1, agonist mode; 0% DMSO, 100% acetylcholine EC100. activation, % at 3 µM;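 active means activation above the run's mean compound activation plus 3 SD, cut at about 16% in these data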;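 further: peak over basal fluorescence ratio within a 140 s kinetic read after compound addition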
CHRM5 antagonist – human M5 muscarinic receptor antagonists, primary screen, CHO cells, Fluo-8 calcium fluorescence; 360,000 compounds, 0.59% hits; inhibition, % at 3 µM; CHO-hM5 cells, ACh EC80; AID 624040, 2012;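 active means inhibition above a per-plate cutoff, the mean of that plate's test compounds plus 3 SD, cut at about 27% in these data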;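 further: 0% = acetylcholine EC80 with DMSO and 100% = DMSO without agonist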
Target sequence (P08912 whole entry, looked up): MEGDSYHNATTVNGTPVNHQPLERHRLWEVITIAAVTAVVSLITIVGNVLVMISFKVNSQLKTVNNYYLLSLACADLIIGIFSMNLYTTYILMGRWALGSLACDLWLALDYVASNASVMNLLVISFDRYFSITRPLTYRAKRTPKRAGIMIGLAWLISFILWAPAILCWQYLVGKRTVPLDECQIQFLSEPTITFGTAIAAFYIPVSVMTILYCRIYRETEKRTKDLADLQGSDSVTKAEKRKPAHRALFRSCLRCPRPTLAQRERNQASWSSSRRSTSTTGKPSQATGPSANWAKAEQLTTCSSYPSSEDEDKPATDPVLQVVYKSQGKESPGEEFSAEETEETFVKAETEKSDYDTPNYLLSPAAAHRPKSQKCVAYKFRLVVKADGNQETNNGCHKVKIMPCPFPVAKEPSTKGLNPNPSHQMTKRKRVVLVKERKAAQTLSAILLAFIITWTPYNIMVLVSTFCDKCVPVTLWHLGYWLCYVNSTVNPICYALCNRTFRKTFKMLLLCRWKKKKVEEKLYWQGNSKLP
M5 ag – human M5 muscarinic receptor agonists, primary screen, CHO-K1 cells, Fluo-8 calcium fluorescence; CHO-K1 hM5 cells; 0% DMSO wells, 100% maximal acetylcholine response; 360,000 compounds, 0.19% hits; activation, % at 3 µM;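 active means activation above the run's mean over test compounds plus 3 SD, cut at about 23% in these data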;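 further: signal is peak over basal fluorescence ratio across the kinetic read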
M5 PAM – human M5 muscarinic receptor positive allosteric modulators, primary screen, CHO-K1 cells, Fluo-8 calcium fluorescence; Muscarinic acetylcholine receptor M5 (Homo sapiens), P08912; CHO-K1 hM5, ACh EC20 PAM; 0% = ACh EC20, 100% = ACh EC100; activation, % at 3 µM; 360,000 compounds, 0.3% hits; AID 624038, 2012;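 active means activation above the run cutoff, the mean activation of all test compounds plus 3 SD, cut at about 18% in these data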
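Assay system – human M5 receptor in CHO-K1 cells · Read-out – % activation, ACh-normalized · Technique – Fluo-8 calcium fluorescence · Dosing – single-point, 3 µM nominal · Incubation – Fluo-8 loading 80 min at 37 °C plus 30 min room temperature · Repeats – singlicate, one well per test compound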
CHRM1 PAM – human M1 muscarinic receptor positive allosteric modulators, primary screen, CHO-K1 cells, Fluo-8 calcium fluorescence, 1536-well. Muscarinic acetylcholine receptor M1 (Homo sapiens), P11229. CHO-K1 hM1, ACh EC20; 0% = ACh EC20, 100% = maximal ACh. activation, % at 3 µM. 360,000 compounds, 0.088% hits; in the data active means activation above about 19%, passing the limit was not always enough
* marks the source's active call; other numbers are inactive results; ! = repeats disagree. Most compounds without a hit are left out; they make up all but 2.1% or so of the library.

How did Cc1ccc(OCCCCNC2CCCC(C)C2C)c(C)c1 (configuration not stated) do in these assays?
CHRM1 antagonist: 48*; CHRM1 agonist: -14; CHRM5 antagonist: -2; M5 ag: -6; M5 PAM: -8; CHRM1 PAM: -32

Results for O=C(C1CCCCC1)N1CCC2CC1c1cc(-c3ccc4c(c3)OCO4)ccc12 (configuration not stated) ?
CHRM1 antagonist: 35*; CHRM1 agonist: -5; CHRM5 antagonist: 14; M5 ag: 5; M5 PAM: -11; CHRM1 PAM: -18

What do the screens show for `CC(/C=N/n1c(-c2cccnc2)n[nH]c1=S)=C\c1ccccc1`?
CHRM1 antagonist: -12; CHRM1 agonist: -1; CHRM5 antagonist: 5; M5 ag: -1; M5 PAM: -5; CHRM1 PAM: 10

How did COc1ccccc1C(CNC(=O)c1cccc(S(=O)(=O)N2CCCc3ccccc32)c1)N(C)C (configuration not stated) do in these assays?
CHRM1 antagonist: 101*; CHRM1 agonist: -9; CHRM5 antagonist: 67*; M5 ag: -11; M5 PAM: -45; CHRM1 PAM: -31

What do the screens show for `O=C1CC(c2ccccc2)CC(O)=C1C=NCCN1CCNCC1` (configuration not stated)?
CHRM1 antagonist: 25*; CHRM1 agonist: 10; CHRM5 antagonist: 2; M5 ag: -8; M5 PAM: 2; CHRM1 PAM: -7

How did CN(C)S(=O)(=O)c1ccc(-c2csc(N/N=C/c3ccc(O)cc3)n2)cc1 do in these assays?
CHRM1 antagonist: 37*; CHRM1 agonist: -1; CHRM5 antagonist: 24; M5 ag: -1; M5 PAM: -14; CHRM1 PAM: -12

How did CN1CCCN(C(=O)CC(c2ccccc2)c2ccccc2)CC1 do in these assays?
CHRM1 antagonist: 99*; CHRM1 agonist: -12; CHRM5 antagonist: 16; M5 ag: -10; M5 PAM: -18; CHRM1 PAM: -31

How did COc1ccc(C(=O)Nn2c(SCC(=O)c3ccccc3)nc3ccccc3c2=O)cc1 do in these assays?
CHRM1 antagonist: 4; CHRM1 agonist: -1; CHRM5 antagonist: 8; M5 ag: -1; M5 PAM: -8; CHRM1 PAM: 0

Results for Clc1cncc(Cl)c1N/N=C/c1ccncc1 ?
CHRM1 antagonist: -3; CHRM1 agonist: -8; CHRM5 antagonist: 1; M5 ag: -4; M5 PAM: -3; CHRM1 PAM: 3

How did O=C(NCCc1ccc(Cl)cc1)C1CCCO1 (configuration not stated) do in these assays?
CHRM1 antagonist: 11; CHRM1 agonist: -5; CHRM5 antagonist: 61*; M5 ag: -10; M5 PAM: -23; CHRM1 PAM: 3

What do the screens show for `O=C(CNc1ccc2ccccc2c1)N/N=C/c1ccccn1`?
CHRM1 antagonist: -5; CHRM1 agonist: -2; CHRM5 antagonist: 1; M5 ag: -1; M5 PAM: 0; CHRM1 PAM: 3

What do the screens show for `Nc1nc(-c2ccc3c(c2)CCCC3)cs1`?
CHRM1 antagonist: -11; CHRM1 agonist: -4; CHRM5 antagonist: 10; M5 ag: -2; M5 PAM: 20*; CHRM1 PAM: -2

Results for COC(=O)c1ccc(CSc2nnnn2C)o1 ?
CHRM1 antagonist: 43*; CHRM1 agonist: -4; CHRM5 antagonist: -1; M5 ag: -13; M5 PAM: -11; CHRM1 PAM: -18

What do the screens show for `COc1ccc(NC(=O)CCc2nnc3ccc(NCc4ccco4)nn23)cc1`?
CHRM1 antagonist: 20; CHRM1 agonist: -1; CHRM5 antagonist: 14; M5 ag: 1; M5 PAM: 28*; CHRM1 PAM: 26*

How did Cc1ccc(NS(=O)(=O)c2ccc(-n3cccn3)cc2)cc1C do in these assays?
CHRM1 antagonist: 28*; CHRM1 agonist: -1; CHRM5 antagonist: 4; M5 ag: 4; M5 PAM: -11; CHRM1 PAM: -17

Results for CC(Cc1ccccc1)NC(=O)CCNNC(=O)c1ccncc1 (configuration not stated) ?
CHRM1 antagonist: 10; CHRM1 agonist: -3; CHRM5 antagonist: 7; M5 ag: 0; M5 PAM: -9; CHRM1 PAM: -8

How did CC(=O)c1c(C)[nH]c(C(=O)OCC(=O)Nc2cccc(S(=O)(=O)N(C)C)c2)c1C do in these assays?
CHRM1 antagonist: -11; CHRM1 agonist: -4; CHRM5 antagonist: 2; M5 ag: 2; M5 PAM: 0; CHRM1 PAM: 9

What do the screens show for `CN1CCN(C(=O)Nc2cccc(-c3ccccc3)c2)CC1`?
CHRM1 antagonist: 31*; CHRM1 agonist: -8; CHRM5 antagonist: 7; M5 ag: -20; M5 PAM: -13; CHRM1 PAM: -16

Results for O=C1/C(=C\c2cc([N+](=O)[O-])ccc2O)SC(=S)N1Cc1ccc(Cl)cc1 ?
CHRM1 antagonist: 36*; CHRM1 agonist: 23*; CHRM5 antagonist: 28*; M5 ag: 16; M5 PAM: -11; CHRM1 PAM: -13

What do the screens show for `CCN(CC)S(=O)(=O)c1cc(C(=O)Nc2cc(Cl)ccc2N2CCN(C)CC2)ccc1Cl`?
CHRM1 antagonist: -10; CHRM1 agonist: -6; CHRM5 antagonist: -5; M5 ag: 0; M5 PAM: 3; CHRM1 PAM: 6

How did Nc1[nH]n2c(=O)cc(-c3ccccc3)nc2c1N=Nc1ccccc1 do in these assays?
CHRM1 antagonist: -1; CHRM1 agonist: -4; CHRM5 antagonist: 11; M5 ag: -2; M5 PAM: 0; CHRM1 PAM: -1

Results for Cc1ccccc1C1(CCN2CCCCC2)CCOC(C)(C)C1 (configuration not stated) ?
CHRM1 antagonist: 52*; CHRM1 agonist: -13; CHRM5 antagonist: 26; M5 ag: -8; M5 PAM: -18; CHRM1 PAM: -26

How did CN1CCC(=C2c3ccccc3C=Cc3ccccc32)CC1 do in these assays?
CHRM5 antagonist: 99*; M5 ag: 1; M5 PAM: -18

Results for CCc1ccc(C2C(C#N)=C(N)SC(N)=C2C#N)cc1 ?
CHRM1 antagonist: 20; CHRM1 agonist: 17*; CHRM5 antagonist: 0; M5 ag: 16; M5 PAM: -13; CHRM1 PAM: -18

Source: PubChem (The Scripps Research Institute Molecular Screening Center)
